According to ChEMBL document CHEMBL1131631, “Piperazinyl oxazolidinone antibacterial agents containing a pyridine, diazene, or triazene heteroaromatic ring” (1998):
Values after ≈ are worked out from the molar mass of the structure shown.

Columns and labels:
[1] = system: Mus musculus; assay: compound was tested against Staphylococcus aureus UC9213 the eperezolid administered (PO) in mouse positive control expressed as ED50 values.
[2] = system: Staphylococcus aureus; assay: Minimum inhibitory concentration against Staphylococcus aureus UC9213; assay type: functional
Method in brief: (§1)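 MIC in µg/mL. S. aureus UC 9213 is methicillin-susceptible, and S. aureus UC 6685 and S. epidermidis UC 12084 are methicillin-resistant. E. faecalis UC 9217 and S. pneumoniae UC 9912 were also tested.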

[3] = system: Staphylococcus epidermidis; assay: Minimum inhibitory concentration against Staphylococcus epidermis UC12084; assay type: functional
Method in brief: as §1

[4] = system: Streptococcus pneumoniae; assay: Minimum inhibitory concentration Streptococcus pneumoniae UC9912; assay type: functional
Method in brief: as §1

[5] = system: Enterococcus faecalis; assay: Minimum inhibitory concentration against Enterococcus faecalis UC9217; assay type: functional
Method in brief: as §1

[6] = system: Mus musculus; assay: Compound was tested against Staphylococcus aureus UC9213 after po administration in mouse; assay type: functional
Method in brief: (§2)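 Lethal systemic S. aureus infection in mice, with oral dosing. The ED50 is the dose in mg/kg body weight per dose that reduces mortality by 50%. The 95% confidence limits are −50% and +100% of the nominal value.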

[7] = system: Staphylococcus aureus; assay: Minimum inhibitory concentration against Staphylococcus aureus UC6685; assay type: functional
Method in brief: as §1

[8] = system: Staphylococcus aureus; assay: compound was tested against Staphylococcus aureus UC9213 the eperezolid administered positive control expressed as ED50 values.; assay type: functional
Method in brief: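 Eperezolid was given orally in the same lethal systemic mouse S. aureus trial as the test agents. The ED50 is the mg/kg/dose that reduces mortality by 50%.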

[9] = system: Staphylococcus aureus; assay: compound was tested against Staphylococcus aureus UC9213 after po administration.; assay type: functional
Method in brief: as §2

[10] = system: Mus musculus; assay: compound was tested against Staphylococcus aureus UC9213 the vancomycin administered (sc) in mouse positive control expressed as ED50 values.; assay type: functional

SMILES | ED50 [1] | MIC [2] | MIC [3] | MIC [4] | MIC [5] | ED50 [6] | MIC [7] | ED50 [8] | ED50 [9] | ED50 [10]
CC(=O)NC[C@H]1CN(c2ccc(N3CCN(c4ncccn4)CC3)c(F)c2)C(=O)O1 | 6.2 mg/kg | 2 µg/mL (≈ 4.83 µM) | 0.5 µg/mL (≈ 1.21 µM) | 0.5 µg/mL (≈ 1.21 µM) | 2 µg/mL (≈ 4.83 µM) | 6 mg/kg | 2 µg/mL (≈ 4.83 µM) |  |  | 
CC(=O)NC[C@H]1CN(c2ccc(N3CCN(c4ncccc4C#N)CC3)c(F)c2)C(=O)O1 | 3.2 mg/kg | 2 µg/mL (≈ 4.56 µM) | 0.5 µg/mL (≈ 1.14 µM) | 0.5 µg/mL (≈ 1.14 µM) | 1 µg/mL (≈ 2.28 µM) | > 20 mg/kg | 2 µg/mL (≈ 4.56 µM) |  |  | 
CC(=O)NC[C@H]1CN(c2ccc(N3CCN(c4cc(NC(C)=O)c(Cl)nn4)CC3)c(F)c2)C(=O)O1 |  | > 16 µg/mL | 16 µg/mL (≈ 31.6 µM) | 4 µg/mL (≈ 7.91 µM) | > 16 µg/mL |  | > 16 µg/mL |  |  | 
CC(=O)NC[C@H]1CN(c2ccc(N3CCN(c4nccc(C(F)(F)F)n4)CC3)c(F)c2)C(=O)O1 |  | > 16 µg/mL | 16 µg/mL (≈ 33.2 µM) | 2 µg/mL (≈ 4.15 µM) | > 16 µg/mL |  | > 16 µg/mL |  |  | 
COc1nc(OC)nc(N2CCN(c3ccc(N4C[C@H](CNC(C)=O)OC4=O)cc3F)CC2)n1 |  | 4 µg/mL (≈ 8.41 µM) | 1 µg/mL (≈ 2.1 µM) | 0.5 µg/mL (≈ 1.05 µM) | 1 µg/mL (≈ 2.1 µM) |  | 2 µg/mL (≈ 4.21 µM) |  |  | 
CCCOc1nc(Cl)nc(N2CCN(c3ccc(N4C[C@H](CNC(C)=O)OC4=O)cc3F)CC2)n1 |  | 16 µg/mL (≈ 31.5 µM) | 8 µg/mL (≈ 15.7 µM) | 2 µg/mL (≈ 3.94 µM) | 8 µg/mL (≈ 15.7 µM) |  | 8 µg/mL (≈ 15.7 µM) |  |  | 
CC(=O)NC[C@H]1CN(c2ccc(N3CCN(c4c(F)c(F)nc(F)c4F)CC3)c(F)c2)C(=O)O1 |  | > 16 µg/mL | > 16 µg/mL | 2 µg/mL (≈ 4.12 µM) | > 16 µg/mL |  | > 16 µg/mL |  |  | 
CC(=O)NC[C@H]1CN(c2ccc(N3CCN(c4cc(C)c(Cl)nn4)CC3)c(F)c2)C(=O)O1 |  | 8 µg/mL (≈ 17.3 µM) | 2 µg/mL (≈ 4.32 µM) | 1 µg/mL (≈ 2.16 µM) | 4 µg/mL (≈ 8.64 µM) |  | 4 µg/mL (≈ 8.64 µM) | 8.7 mg/kg | > 20 mg/kg | 
CC(=O)NC[C@H]1CN(c2ccc(N3CCN(c4nc(N)nc(N)n4)CC3)c(F)c2)C(=O)O1 | 4.4 mg/kg | 4 µg/mL (≈ 8.98 µM) | 1 µg/mL (≈ 2.24 µM) | 0.5 µg/mL (≈ 1.12 µM) | 2 µg/mL (≈ 4.49 µM) | > 20 mg/kg | 4 µg/mL (≈ 8.98 µM) |  |  | 
CC(=O)NC[C@H]1CN(c2ccc(N3CCN(c4nnc(Cl)c(C)c4C)CC3)c(F)c2)C(=O)O1 |  | > 16 µg/mL | 4 µg/mL (≈ 8.39 µM) | 2 µg/mL (≈ 4.19 µM) | > 16 µg/mL |  | > 16 µg/mL |  |  | 
CC(=O)NC[C@H]1CN(c2ccc(N3CCN(c4nc(F)c(F)cc4F)CC3)c(F)c2)C(=O)O1 |  | 2 µg/mL (≈ 4.28 µM) | 1 µg/mL (≈ 2.14 µM) | 0.5 µg/mL (≈ 1.07 µM) | 2 µg/mL (≈ 4.28 µM) |  | 2 µg/mL (≈ 4.28 µM) |  |  | 
CC(=O)NC[C@H]1CN(c2ccc(N3CCN(C(=O)CO)CC3)c(F)c2)C(=O)O1 [EPEREZOLID] |  | 4 µg/mL (≈ 10.1 µM) | 0.5 µg/mL (≈ 1.27 µM) | 0.5 µg/mL (≈ 1.27 µM) | 2 µg/mL (≈ 5.07 µM) | 1.9 mg/kg | 1 µg/mL (≈ 2.54 µM) |  |  | 3.9 mg/kg
CC(=O)NC[C@H]1CN(c2ccc(N3CCN(c4cccc(C)n4)CC3)c(F)c2)C(=O)O1 |  | 4 µg/mL (≈ 9.36 µM) | 2 µg/mL (≈ 4.68 µM) | 0.5 µg/mL (≈ 1.17 µM) | 2 µg/mL (≈ 4.68 µM) |  | 2 µg/mL (≈ 4.68 µM) |  |  | 
CC(=O)NC[C@H]1CN(c2ccc(N3CCN(c4ccnc5ccccc45)CC3)c(F)c2)C(=O)O1 |  | 2 µg/mL (≈ 4.31 µM) | 0.5 µg/mL (≈ 1.08 µM) | 0.25 µg/mL (≈ 0.539 µM) | 2 µg/mL (≈ 4.31 µM) |  | 2 µg/mL (≈ 4.31 µM) |  |  | 
CC(=O)NC[C@H]1CN(c2ccc(N3CCN(c4cccc(F)n4)CC3)c(F)c2)C(=O)O1 |  | 2 µg/mL (≈ 4.64 µM) | 1 µg/mL (≈ 2.32 µM) | 0.5 µg/mL (≈ 1.16 µM) | 2 µg/mL (≈ 4.64 µM) |  | 2 µg/mL (≈ 4.64 µM) |  |  | 
CC(=O)NC[C@H]1CN(c2ccc(N3CCN(c4cc(C#N)ccn4)CC3)c(F)c2)C(=O)O1 |  | 1 µg/mL (≈ 2.28 µM) | 1 µg/mL (≈ 2.28 µM) | 0.5 µg/mL (≈ 1.14 µM) | 1 µg/mL (≈ 2.28 µM) |  | 1 µg/mL (≈ 2.28 µM) |  |  | 
